Results published in the EternaBench riboswitch data.

System: MS2 coat protein
Assay: apparent Kd, MS2 coat protein; higher = weaker binding; RNA-MaP array; FMN 200 µM where present
Method in brief: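 Stalled E. coli RNA polymerase produced the designs on Illumina sequencing-chip clusters. SNAP-549-labelled MS2 coat protein was added from 0.7 or 1.5 nM, doubling to 3 µM, without and then with constant ligand, in 100 mM Tris-HCl pH 7.5, 80 mM KCl, 4 mM MgCl2, BSA, DTT, yeast tRNA and Tween-20. The apparent Kd is the median of filtered per-cluster fits of green signal normalised to red-channel RNA signal and control-cluster median Fmax.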

[1] = designed as: OFF switch for flavin mononucleotide, no ligand
[2] = ligand present: flavin mononucleotide, designed as: OFF switch for flavin mononucleotide
[3] = designed as: ON switch for flavin mononucleotide, no ligand
[4] = ligand present: flavin mononucleotide, designed as: ON switch for flavin mononucleotide

Sequence | apparent Kd [1] [nM] | apparent Kd [2] [nM] | apparent Kd [3] [nM] | apparent Kd [4] [nM]
GGAUAGGACAGAGGAUAUUCGUGCUAGAGAUACUAGCAAAAUUUCCUCACAUGAGGAUCACCCAUGUAGAAGGCUGUCCUAUCG | 5.37 | 10.3 |  | 
GCCCUCGCUGAGGAUAUUAUCUGGCUCGAUUGAUAAGAAGGCAGUACAUGAGGAUCACCCAUGUGGUUCGUUCG | 69.5 | 265 |  | 
AGACUGAAGCAAGGAUAUUGUAAGGUUAUCGUACAAGAAGGUGCUGUUUAUGUCUCUUAACAUGAGGAUCACCCAUGUUUUGAA |  |  | 18.4 | 18.1
UACCGCCGCACGGACGCGUUGAGUCAGGAUAUACAUGAGGAUCACCCAUGUGAAGGCCGGCUCAUGUAGAAGGGACAAGCGUUG | 6.2 | 7.14 |  | 
GGUCGUAAGGAGAAGGGCUACUGGUUGAAACCUGCGGCCUCUGGAACAUGAGGAUCACCCAUGUAGCAGGAUAUCCUUGCGUGA | 188 | 45.3 |  | 
AACAGGACAGGAUAUACAUGAGGAUCACCCAUGUGAGAAUUAAGUAGAUUACCACAAAGUAGAAGGGUCCUGGA | 50.4 | 87.2 |  | 
ACGAAAACACAAAUGUUCCACGGUGCAGAAGGGUCCCUCACAUGAGGAUCACCCAUGUAACUCGGACAGGAUAUGCUUUUGGGA |  |  | 380 | 11.4
UGUUAAUAUCGAGGAUAUGUCUAGACACAUGAGGAUCACCCAUGUAUGUGUAUAGAAGGCGAUAUUAACAGCAUGUUACAUGCU |  |  | 39.9 | 17.5
CGCUACGUUUCGUAGCAGUGUCAUCGAGAAGGCCCUGACAUGAGGAUCACCCAUGUUCCAAAAUGGGAGGAUAUCGAUGAUACA |  |  | 4.89 | 4.99
GCACGGCAUGUAGGAUAUCGAGCGCCGGGCGCUCGAGAAGGACAUGAGGAUCACCCAUGUGCUCACAGUGAGUGAGUGCUGUGC | 19.6 | 37.4 |  | 
GCAGCAAUCUAAAACAUGAGGAUCACCCAUGUCGAGAGAUAUGAGGAUAUGCAUCGGAUGAAGAUGCAGAAGGCAUUGUGCUGC |  |  | 8.66 | 6.35
UAUAUGUCAGGAUAUCGAUUGGUACGGAAUUCGGUACUGGUUGAGAAGGGACAUGAGGAUCACCCAUGUUUUUC | 38.5 | 228 |  | 
GUUUCUAUAAGUUAUAAUAAAUAGUCAGAAGGUGAUACUACGACAUGAGGAUCACCCAUGUUUUUCAAGGAUAUGAUGUUACUC |  |  | 373 | 50
GGUUGUCAUCGUCAUCCUUUCGGUACAUGAGGAUCACCCAUGUAGGAUAUGCUGCAUUCGAUGUGGCAGAAGGGCGUGUGUGUU | 23.5 | 41 |  | 
UUGGACGUCGUAGGAUAUGUAGGAUAUUCCUACAUGAGGAUCACCCAUGUAGACAUGGAAGAAGGACAGAAGGACGAUGUCCAU |  |  | 25.9 | 4.79
ACCUCACAUGAGGAUCACCCAUGUCAGGAUAUCUAUUAUUGCAGCGUUCCCGUCGCUGAGAGAAGGGACAUUAA | 14 | 16.8 |  | 
CCUCUACAUGAGGAUCACCCAUGUGAGGAUAUCAAAGCCAGAGCGGAUCUCUGGUCCAUGAGAAGGUGCAUGGU | 20.4 | 89.6 |  | 
UAAUUAAAUGUGAGGAUAUGCUGGUCCUUGGAUCAGCAGAAGGCACAUGAGGAUCACCCAUGUAAUUUAUUUAU | 75.2 | 285 |  | 
GGCGGUCGGGAGGAUAUUCGGGCUGUUUGGCUUGGAGAAGGCUCGACAUGAGGAUCACCCAUGUUGGUGUUCUU | 387 | 40.8 |  | 
GAGCUCGAUGAGAAGGGUUACAUGAGGAUCACCCAUGUCGACCUUGGCGUAACAGGAUAUCACCGGGCUCAGUGCGUUGACCCA | 27.1 | 121 |  | 
CAUUAACAUGAGGAUCACCCAUGUGAGGAUAUGAUAUUACUUGGACAGCUGUGGUCAAUCAGAAGGCACAUCUU | 27.8 | 32.9 |  | 
CUGACGGCGACGACAUUUCCAGAACCAGAAGGUGAAGUCAACAUGAGGAUCACCCAUGUCUAUAUCAAGGAUAUGGUAGUGGGC |  |  | 301 | 92.2
UGAUAGGACAGAGGAUAUACGGAUAGGAUCUACUAUCAAACAGGUCCUACAUGAGGAUCACCCAUGUAGAAGGCUGUCCUAUCU | 22.9 | 111 |  | 
ACAGCCGUCUAGAAGGGCGUAACUAAUUCCUACGUAGGAUAUGGACGGACAUGAGGAUCACCCAUGUUUGCAUUCCUCGUGGUA | 7.74 | 8.46 |  | 

Sequence | apparent Kd [1] [nM] | apparent Kd [2] [nM] | apparent Kd [3] [nM] | apparent Kd [4] [nM]
GCUCUUGUCAAGAAGGGCUCGCGGUACGCUGCAGCAGGAUAUUGACAUGAGGAUCACCCAUGUCGACCGGAACAUCUUUGAGGG | 13.3 | 134 |  | 
GCAUGCGUUCGAGGAUAUCGGUGAGAAACGGAACGAGAAGGCGAUCGAAUGUCUCAUCUUAUGAACAUGAGGAUCACCCAUGUA |  |  | 299 | 83.2
GUUUCACAUGAGGAUCACCCAUGUGAGGAUAUGGAUUCGCUGGCCGUAGCCAGUGGAUCCAGAAGGCGCAUGAU | 35.7 | 44 |  | 
GUUGUGCGAGGAUAUACUUGGUGUGUCCUGUGCACGUAAUGACAUGAGGAUCACCCAUGUAGAAGGUGCCCAGG | 32.8 | 33.9 |  | 
CAGCAAAAGUAGAAGGCAGUACUGAUUCAGUACUGAGGAUAUACAUGAGGAUCACCCAUGUCUUCCAGCUGAAUAAUAAAAUAA | 6.14 | 45.5 |  | 
AACGUGUGAGGAUAUUAGUUGUACGUCAAUAGACGUAUAAGUGAGAAGGCACAUGAGGAUCACCCAUGUUCCUG | 23.9 | 195 |  | 
AGCCGGGCCCAGAAGGUGCCAGCGAGAGCUGCACAUGAGGAUCACCCAUGUUGUCGGUGACGACGCAAGGAUAUGGGCCCGGCU |  |  | 22.7 | 7.17
CAAAAGCGAGGAUAUACAUGAGGAUCACCCAUGUGGCAGCCAUGUAGGAGUGACGUCGGUAGAAGGCGCACCCU | 99.8 | 141 |  | 
CCGGGACAUGAGGAUCACCCAUGUUUCGUUUGUAGUAAAACACAGGAUAUGAUGAAACAGGUUUCUCAGAAGGGUGUUCCGAAA |  |  | 81.3 | 55.3
CCAUGUCUAUGAGGAUAUCCGAAUUAGCGUUUGACAACGAUGAGUUCUCCAGGAGAAGGCAUGGACAUGAGGAUCACCCAUGUA | 29.6 | 75.5 |  | 
GGUCCAUCAUGAGGAUAUGGCACCUUAUUGGUGCCAGAAGGCAUGUCUCUUGACAUGAGGAUCACCCAUGUAAUAAAUUGGACC |  |  | 915 | 125
GGAUGAGAAACUCAUCCAAUACGAACAUGAGGAUCACCCAUGUAGGAUAUGCUACUCAAAGAGUAGCAGAAGGACAUGUGUCUU | 27.4 | 159 |  | 
UGGUACUAGGGAGGAUAUGGGAAGAUACAUGAGGAUCACCCAUGUUUAAGAAUGCCGAGAGGCAACUAGAAGGCCGUAGUACCU |  |  | 466 | 20.3
UUGGAUGUUGAGGAUAUGCUGGUGUUUAUUAUAGCAGAAGGCGAUACAUGAGGAUCACCCAUGUUCAUGGCUUU | 12.8 | 15.2 |  | 
GGCGGUUUGGCAGGAUAUCGGAAACAGACCAAACGAGAAGGGCCUACAUGGCAAUGCGAAAGCAGACAUGAGGAUCACCCAUGU |  |  | 84.9 | 72.2
CUGAGCAGUCAAGGAUAUCACGUCGAAUAGACGUGAGAAGGUGACCAAUACAUGAGGAUCACCCAUGUAAUACAUGAAGCUCAG |  |  | 38.1 | 17.4
UGGUACUAGGGAGGAUAUGGGAAGAUACAUGAGGAUCACCCAUGUUUAAGAAUGCCGAGAGACAACUAGAAGGCCCUAGUACCU |  |  | 240 | 22.2
AAACAAGAAGGAUAUACAUUAUCGGAUCUUCCGGCAAUGCCACAUGAGGAUCACCCAUGUAGAAGGUCUAAAUU | 12.3 | 18.9 |  | 
GCCAGAGCAGGAUAUUCAAUAAUCCACAUGAGGAUCACCCAUGUCCAGCGAAAGCUGGAGGGAGAAGGGCUCUGGC | 94.2 | 35.1 |  | 
GCUAUCGAUGUAGGAUAUGAUAUAGAAACUAUGUCAGAAGGACAUGAGGAUCACCCAUGUCAAUGGAUGGAGAGAAGAGAUGGC | 26.7 | 52.5 |  | 
UUGUGGGAGACAGGAUAUGUACGGAAGGUCCACGUACAUGAGGAUCACCCAUGUCCAGGCUUCAGACAGAAGGGUCACCAGGUG |  |  | 595 | 45.4
UGGUCACAUGAGGAUCACCCAUGUCAGGAUAUCUACAUUGAAGCCUCGGCUUCAAUGUAGAGAAGGGAUAUAAU | 65.5 | 148 |  | 
AUCAGCUCGUCAGGAUAUACGUCACUGCGUCAGCAGUGUGGUAUGAUCACAUGAGGAUCACCCAUGUAGAAGGGACGAGCUGAU | 8.62 | 132 |  | 
GGUCGUCACAUUAACAUGAGGAUCACCCAUGUCUCUAGACAUGAGGAUAUGGAUCCUAAUUGGAUCCAGAAGGCAUGGACGACC |  |  | 1490 | 142
